For one compound, Ki results are on record in BindingDB's records for doi:10.1016/j.bmc.2014.05.061 (Academy of Sciences of The Czech Republic, 2014).

For the test, the target named is Glutamate carboxypeptidase 2 (Homo sapiens, UniProt Q04609). The test can be described thus: Inhibition of human recombinant N-terminal Avi-tagged glutamate carboxypeptidase 2 extracellular domain (44 to 750 amino acids) using pteroyl-di-L-glutamate substrate by HPLC method. In short, it runs like this:
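Avi-GCPII (0.2 ng) in 25 mM Bis-Tris propane, 150 mM NaCl, 0.001% octaethylene glycol monododecyl ether, pH 7.4, preincubated with inhibitor (ten concentrations) 5 min at 37 °C. Reaction started with pteroyl-di-L-glutamate (20 µl of 4 µM stock), run 20 min at 37 °C, stopped with 2-PMPA. Substrate and product separated by isocratic HPLC, detected at 281 nm; IC50 from full curves, Ki mean ± SD, duplicate or triplicate.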

Glutamate carboxypeptidase 2, sequence (Q04609 whole entry, the tested form may be a part): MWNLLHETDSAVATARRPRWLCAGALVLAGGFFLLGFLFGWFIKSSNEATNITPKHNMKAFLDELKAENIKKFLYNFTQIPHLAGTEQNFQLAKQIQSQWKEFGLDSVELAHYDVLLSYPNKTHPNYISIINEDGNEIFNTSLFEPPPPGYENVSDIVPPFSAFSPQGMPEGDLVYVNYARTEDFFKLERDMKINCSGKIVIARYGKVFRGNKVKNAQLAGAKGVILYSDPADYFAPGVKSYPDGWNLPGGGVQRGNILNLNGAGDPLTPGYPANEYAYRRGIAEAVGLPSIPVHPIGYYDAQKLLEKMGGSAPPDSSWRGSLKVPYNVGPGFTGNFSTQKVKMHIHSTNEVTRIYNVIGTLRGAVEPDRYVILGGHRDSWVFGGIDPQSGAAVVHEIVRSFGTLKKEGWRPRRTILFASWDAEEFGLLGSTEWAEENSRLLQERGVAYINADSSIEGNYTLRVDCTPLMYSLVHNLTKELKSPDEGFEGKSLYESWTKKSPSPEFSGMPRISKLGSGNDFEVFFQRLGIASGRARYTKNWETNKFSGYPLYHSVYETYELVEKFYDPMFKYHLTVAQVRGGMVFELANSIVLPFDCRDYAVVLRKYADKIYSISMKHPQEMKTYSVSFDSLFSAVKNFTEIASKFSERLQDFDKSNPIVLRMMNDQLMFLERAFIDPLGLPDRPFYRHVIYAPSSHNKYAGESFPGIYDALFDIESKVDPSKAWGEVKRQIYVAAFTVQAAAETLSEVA

As a reminder, the Ki is the dissociation constant of the complex between target and ligand, obtained from inhibition or displacement. With `O=C(O)CC[C@H](NC(=O)N[C@@H](CCCCNC(=O)Nc1ccc(Br)cc1OCCNC(=O)CCOCCOCCOCCOCCOCCOCCOCCOCCOCCOCCOCCOCCNC(=O)CCCC[C@@H]1SC[C@@H]2NC(=O)N[C@@H]21)C(=O)O)C(=O)O`, the Ki came to 0.221 nM.
